Results of several laboratories.
DRD3: D(3) dopamine receptor (DRD3, Homo sapiens, UniProt P35462)
MDM4: Protein Mdm4 (MDM4, Homo sapiens, UniProt O15151)
GLP1R: Glucagon-like peptide 1 receptor (GLP1R, Homo sapiens, UniProt P43220)

| SMILES | target | effect on | mode | technique | setting | quantity | result |
| --- | --- | --- | --- | --- | --- | --- | --- |
| CCCC[C@@H](NC(=O)[C@@H](N)Cc1c(C)cc(O)cc1C)C(=O)NCC(=O)N[C@@H](Cc1ccc(F)cc1)C(=O)N(C)CCC[C@@]1(c2ccc(F)cc2)OCc2cc(C#N)ccc21 | DRD3 | ligand displacement |  | radioligand |  | Ki | 2000 nM |
| CC(C)[C@@H]1NC(=O)[C@H](CO)NC(=O)[C@H](CO)NC(=O)[C@H](CO)N(C)C(=O)[C@H](CC(=O)O)NC(=O)[C@H](CO)NC(=O)[C@H](Cc2ccccc2)NC(=O)CSC[C@@H](C(=O)NCC(N)=O)NC(=O)[C@H](CC(N)=O)NC(=O)[C@H](CCCNC(=N)N)NC(=O)[C@H](Cc2ccc(-c3ccccc3)cc2)NC(=O)[C@H](Cc2ccc(-c3ccccc3)cc2)NC(=O)[C@H](CC(N)=O)NC(=O)[C@@H]2CCCN2C1=O | MDM4 | ligand displacement |  | TR-FRET |  | IC50 | 835 nM |
| C[C@@H](NC(=O)[C@@H](N)Cc1ccc(O)cc1)C(=O)NCC(=O)N[C@@H](Cc1ccccc1)C(=O)N(C)CCC[C@@]1(c2ccc(F)cc2)OCc2cc(C#N)ccc21 | DRD3 | ligand displacement |  | radioligand |  | Ki | > 10000 nM |
| CC[C@H](C)[C@H](NC(=O)[C@H](CC(C)C)NC(=O)[C@H](Cc1c[nH]c2ccccc12)NC(=O)[C@H](CCCCN)NC(=O)[C@H](CC(C)C)NC(=O)[C@H](Cc1ccccc1)NC(=O)[C@H](CCC(=O)O)NC(=O)[C@H](CCC(N)=O)NC(=O)[C@@H](NC(=O)[C@H](C)NC(=O)[C@H](CC(C)C)NC(=O)[C@H](CC(=O)O)NC(=O)[C@H](CC(=O)O)NC(=O)[C@H](CC(C)C)NC(=O)[C@H](CC(C)C)NC(=O)[C@H](CCCCN)NC(=O)[C@H](CC(N)=O)NC(=O)[C@H](Cc1ccc(O)cc1)NC(=O)[C@H](CC(=O)O)NC(=O)[C@H](CO)NC(=O)[C@@H](NC(=O)[C@H](Cc1ccccc1)NC(=O)[C@@H](NC(=O)CNC(=O)[C@H](CC(=O)O)NC(=O)[C@H](C)NC(=O)[C@@H](N)Cc1c[nH]cn1)[C@@H](C)O)[C@@H](C)O)[C@@H](C)O)C(=O)N[C@@H](CC(N)=O)C(=O)N[C@@H](CCC(N)=O)C(=O)N[C@@H](CCCCN)C(=O)N[C@H](C(=O)N[C@H](C(=O)N[C@@H](CCC(N)=O)C(=O)O)[C@@H](C)O)C(C)C | GLP1R | reporter gene | agonist | luciferase |  | EC50 | 1.5 nM |
| CC(C)NCC1CCc2cc(CO)c([N+](=O)[O-])cc2N1 (stereo not drawn) | DRD3 | ligand displacement |  | radioligand |  | IC50 | 7400 nM |
| CC[C@H](C)[C@H](NC(=O)[C@H](CC(C)C)NC(=O)[C@H](Cc1c[nH]c2ccccc12)NC(=O)[C@H](CC(=O)O)NC(=O)[C@@H](NC(=O)[C@H](Cc1ccccc1)NC(=O)[C@H](CCC(=O)O)NC(=O)[C@H](CCCCN)NC(=O)[C@H](C)NC(=O)[C@H](C)NC(=O)[C@H](CCCCN)NC(=O)[C@H](CCC(=O)O)NC(=O)[C@H](CC(=O)O)NC(=O)[C@H](CC(C)C)NC(=O)[C@H](Cc1c[nH]cn1)NC(=O)[C@H](CCC(N)=O)NC(=O)[C@@H](NC(=O)[C@@H](NC(=O)[C@H](CC(=O)O)NC(=O)[C@H](CO)NC(=O)[C@@H](NC(=O)[C@H](Cc1ccccc1)NC(=O)[C@@H](NC(=O)CNC(=O)[C@H](CCC(=O)O)NC(=O)[C@H](C)NC(=O)[C@@H](N)Cc1c[nH]cn1)[C@@H](C)O)[C@@H](C)O)C(C)C)[C@@H](C)O)[C@@H](C)CC)C(=O)N[C@@H](CC(N)=O)C(=O)NCC(=O)NCC(=O)N1CCC[C@H]1C(=O)O | GLP1R | reporter gene | agonist | luciferase |  | EC50 | 0.449 nM |
| CSc1nc(N[C@H](C(C)C)C2CC2)c2ncn([C@H]3[C@H](O)[C@H](O)[C@]4(CO)C[C@H]34)c2n1 | DRD3 | ligand displacement |  | radioligand |  | Ki | 2230 nM |
| CC(C)[C@@H]1NC(=O)[C@H](CO)NC(=O)[C@H](CO)NC(=O)[C@H](CO)N(C)C(=O)[C@H](CC(=O)O)NC(=O)[C@H](CO)NC(=O)[C@H](Cc2ccccc2)NC(=O)CSC[C@@H](C(=O)NCC(N)=O)NC(=O)[C@H](CC(N)=O)NC(=O)[C@H](CCCNC(=N)N)NC(=O)[C@H](C)NC(=O)[C@H](Cc2ccc(-c3ccccc3)cc2)NC(=O)[C@H](CC(N)=O)NC(=O)[C@@H]2CCCN2C1=O | MDM4 | ligand displacement |  | TR-FRET |  | Ki | > 8880 nM |
| COc1ncccc1-c1cnn2ccc(N3CCN(C(=O)OC(C)C)CC3)nc12 | Glutamate NMDA receptor; GRIN1/GRIN2B (GRIN1/GRIN2B, Homo sapiens, UniProt Q05586+Q13224) | ion current | inhibitor |  |  | IC50 | > 25000 nM |
| CO[C@H]1C[C@H](O[C@H]2[C@H](C)O[C@@H](O[C@@H]3/C(C)=C/C[C@@H]4C[C@@H](C[C@]5(C=C[C@H](C)[C@@H](C6CCCCC6)O5)O4)OC(=O)[C@@H]4C=C(C)[C@@H](O)[C@H]5OC/C(=C\C=C\[C@@H]3C)[C@]54O)C[C@@H]2OC)O[C@@H](C)[C@@H]1O | Nuclear receptor subfamily 1 group I member 3 (Homo sapiens, UniProt Q14994) | reporter gene | antagonist |  |  | IC50 | 43200 nM |
| CC(CCc1ccccc1)NC(C)C(O)c1ccc(O)cc1 (stereo not drawn) | DRD3 | ligand displacement |  | radioligand |  | IC50 | 1290 nM |
| Nc1c(S(=O)(=O)O)cc(Nc2ccc(Nc3nc(Cl)nc(Nc4cccc(S(=O)(=O)O)c4)n3)c(S(=O)(=O)O)c2)c2c1C(=O)c1ccccc1C2=O | Pantothenate kinase 3 (PANK3, Homo sapiens, UniProt Q9H999) | enzyme activity | inhibitor | ATP luminescence |  | IC50 | 1300 nM |
| C/C(N)=N\C(=N/S(=O)(=O)c1ccc(C(F)(F)F)cc1)N1C[C@H](c2ccccc2)C(c2ccc(Cl)cc2)=N1 | Cannabinoid receptor 1 (Cnr1, Mus musculus, UniProt P47746) | ligand displacement |  | radioligand | cell membranes | Ki | 2.3 nM |
| CC(C)(O)[C@@H](Nc1nc(Cl)nc2c1ncn2[C@H]1[C@H](O)[C@H](O)[C@]2(CO)C[C@H]12)C1CC1 | DRD3 | ligand displacement |  | radioligand |  | Ki | 1350 nM |
| CC(C)[C@H](NC(=O)[C@@H]1CSSC(C)(C)[C@H](NC(=O)[C@@H](N)CC(=O)O)C(=O)N[C@@H](Cc2ccccc2)C(=O)N[C@H](Cc2c[nH]c3ccccc23)C(=O)N[C@@H](CCCN)C(=O)N[C@@H](Cc2ccc(N)cc2)C(=O)N1)C(=O)O | Urotensin-2 receptor (UTS2R, Homo sapiens, UniProt Q9UKP6) | ligand displacement |  | radioligand | cell membranes | Ki | 2.69 nM |
| c1cc[c]([Sn]([c]2ccccc2)[c]2ccccc2)cc1 | Peroxisome proliferator-activated receptor gamma (PPARG, Homo sapiens, UniProt P37231) | reporter gene | agonist | luciferase |  | EC50 | 20 nM |
| CSCC[C@H](NC(=O)[C@H](CCC(=O)O)NC(=O)[C@@H]1CCCN1C(=O)[C@@H](NC(=O)[C@@H]1CCCN1)[C@@H](C)O)C(=O)N[C@@H](CCCNC(=N)N)C(=O)N[C@@H](CCC(=O)O)C(=O)N[C@@H](CCCCN)C(=O)N[C@@H](CC(C)C)C(=O)N[C@H]1CSSC[C@@H]2NC(=O)[C@@H](NC(=O)[C@H](CC(C)C)NC(=O)[C@@H](NC(=O)[C@H](CCC(N)=O)NC(=O)[C@H](CC(C)C)NC(=O)[C@H](CC(=O)O)NC(=O)[C@@H]3CCC(=O)N3)[C@@H](C)O)CSSC[C@H](NC(=O)CNC(=O)[C@H](CC(=O)O)NC(=O)[C@H]([C@@H](C)O)NC2=O)C(=O)N[C@@H](CO)C(=O)N[C@@H](CCSC)C(=O)N[C@@H]([C@@H](C)O)C(=O)N[C@@H](CC(=O)O)C(=O)N[C@@H](CC(C)C)C(=O)N[C@@H](CO)C(=O)N[C@@H](C)C(=O)N[C@@H](CC(C)C)C(=O)N[C@H](C(=O)O)CSSC[C@@H](C(=O)NCC(=O)NCC(=O)N2CCC[C@H]2C(=O)N[C@@H](CCCNC(=N)N)C(=O)N[C@@H](Cc2c[nH]c3ccccc23)C(=O)N[C@@H](CO)C(=O)N[C@H](C(=O)N[C@@H](CCC(=O)O)C(=O)N[C@@H](C)C(=O)O)[C@@H](C)O)NC(=O)[C@H](C(C)C)NC(=O)[C@H](CCCNC(=N)N)NC(=O)[C@H](C(C)C)NC(=O)[C@H](CC(C)C)NC(=O)[C@H](C)NC(=O)[C@H](CCCNC(=N)N)NC(=O)[C@H](C(C)C)NC(=O)[C@H](Cc2ccccc2)NC(=O)[C@H](Cc2c[nH]cn2)NC(=O)[C@H](Cc2c[nH]cn2)NC(=O)CNC1=O | Relaxin receptor 2 (RXFP2, Homo sapiens, UniProt Q8WXD0) | ligand displacement in cells |  |  |  | Ki | 0.708 nM |
| CC(C)C[C@H](NC(=O)[C@H](Cc1ccc(O)cc1)NC(=O)[C@H](CO)NC(=O)[C@H](CO)NC(=O)[C@@H](NC(=O)[C@H](CC(=O)O)NC(=O)[C@H](CO)NC(=O)[C@@H](NC(=O)[C@H](Cc1ccc(O)cc1)NC(=O)[C@@H](NC(=O)CNC(=O)[C@H](CC(=O)O)NC(=O)[C@H](C)NC(=O)[C@@H](N)Cc1c[nH]cn1)[C@@H](C)O)[C@@H](C)O)C(C)C)C(=O)N[C@@H](CCC(N)=O)C(=O)N[C@@H](CC(=O)O)C(=O)N[C@@H](CCC(N)=O)C(=O)N[C@@H](C)C(=O)N[C@@H](C)C(=O)N[C@@H](CCCCN)C(=O)N[C@@H](CCC(=O)O)C(=O)N[C@@H](Cc1ccccc1)C(=O)N[C@H](C(=O)N[C@@H](CO)C(=O)N[C@@H](Cc1c[nH]c2ccccc12)C(=O)N[C@@H](CC(C)C)C(=O)N[C@@H](CCCCN)C(=O)N[C@H](C(=O)NCC(=O)N[C@@H](CCCNC(=N)N)C(=O)NCC(=O)O)[C@@H](C)O)C(C)C | GLP1R | reporter gene | agonist | luciferase |  | EC50 | 0.436 nM |
| C[C@H](N)Cn1ncc2ccc3c(c21)CCCO3 | 5-hydroxytryptamine receptor 2C (Rattus norvegicus, UniProt P08909) | calcium signal | agonist |  |  | EC50 | 15.7 nM |
| CCCCNNC(=O)c1ccc(Br)cc1 | Histone deacetylase 5 (HDAC5, Homo sapiens, UniProt Q9UQL6) | enzyme activity | inhibitor | fluorescence |  | IC50 | > 100000 nM |
| CC[C@H](C)[C@H](NC(=O)[C@H](CC(=O)O)NC(=O)[C@H](CC(N)=O)NC(=O)[C@@H](NC(=O)[C@H](Cc1ccccc1)NC(=O)[C@H](CO)NC(=O)CNC(=O)[C@H](CC(=O)O)NC(=O)[C@H](C)NC(=O)[C@@H](N)Cc1c[nH]cn1)[C@@H](C)O)C(=O)N[C@@H](CC(N)=O)C(=O)N[C@@H](CCCCN)C(=O)N[C@H](C(=O)N[C@@H](CC(C)C)C(=O)N[C@@H](CC(=O)O)C(=O)N[C@H](C(=O)N[C@H](C(=O)N[C@@H](C)C(=O)N[C@@H](C)C(=O)N[C@@H](CCC(N)=O)C(=O)N[C@@H](CCC(=O)O)C(=O)N[C@@H](Cc1ccccc1)C(=O)N[C@@H](CC(C)C)C(=O)N[C@@H](CC(=O)O)C(=O)N[C@@H](Cc1c[nH]c2ccccc12)C(=O)N[C@H](C(=O)N[C@H](C(=O)N[C@@H](CC(N)=O)C(=O)N[C@H](C(=O)N[C@@H](CCC(N)=O)C(=O)N[C@H](C(=O)N[C@H](C(=O)N[C@@H](CCC(=O)O)C(=O)O)[C@@H](C)O)C(C)C)[C@@H](C)O)[C@@H](C)CC)C(C)C)[C@@H](C)CC)[C@@H](C)CC)C(C)C | GLP1R | reporter gene | agonist | luciferase |  | EC50 | 29.9 nM |
